Hits are enriched below; roughly 4.6% of the tested compounds scored in any of these assays.
OX1R antag-1: human HCRTR1 antagonism. CHO/OX1R cells, Fluo-8 calcium fluorescence, orexin A. inhibition, % at 5 µM. hit rate 0.43% among 330,000. AID 434989;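 active = inhibition above its plate's threshold, mean inhibition of all tested compounds on the plate plus 3 SD, cut at about 37% in these data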;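 note: 0% = orexin A challenge wells and 100% = SB-334867-A antagonist wells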
CHO parental Ca: signal in parental CHO cells, OX1R antagonist counter-screen. inhibition, % at 5.6 µM. parental CHO-K1, ATP-induced calcium, Fluo-8 fluorescence. hit rate 0.63% among 330,000. AID 463079;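 active = inhibition above that plate's mean sample inhibition plus 3 SD, cut at about 26% in these data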;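 note: 0% = ATP-challenged DMSO wells and 100% = DMSO wells without ATP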
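material = parental CHO cells | also added = ATP as calcium-mobilizing challenge | dosing = single point at 5.6 µM | detection = intracellular calcium via Fluo-8 no-wash fluorescent dye | read-out = % inhibition | benchmarks = low control ATP plus DMSO, high control DMSO only | repeats = one well per compound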
OX1R antag-2: antagonists of human orexin 1 receptor (OX1R) | O43613 | OX1R-expressing cells, FRET antagonist read-out | inhibition, % at 6.6 µM | hit rate 1.8% among 330,000 | AID 485270; in the data active = inhibition mostly above about 38%, no sharp cut-off; inactive = mostly below about 40%;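 note: 0% = agonist challenge alone and 100% = reference antagonist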
GPR7 antag: blocks human GPR7 receptor signaling; P48145; inhibition, % at 4.4 µM; GPR7-expressing cells, fluorescence antagonist assay; hit rate 1.1% among 290,000; in the data active = inhibition above about 16%, passing the limit was not always enough;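 note: cells stimulated with the agonist NPW; 0% = agonist with vehicle and 100% = vehicle without agonist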
Target sequence (P48145 whole entry, looked up): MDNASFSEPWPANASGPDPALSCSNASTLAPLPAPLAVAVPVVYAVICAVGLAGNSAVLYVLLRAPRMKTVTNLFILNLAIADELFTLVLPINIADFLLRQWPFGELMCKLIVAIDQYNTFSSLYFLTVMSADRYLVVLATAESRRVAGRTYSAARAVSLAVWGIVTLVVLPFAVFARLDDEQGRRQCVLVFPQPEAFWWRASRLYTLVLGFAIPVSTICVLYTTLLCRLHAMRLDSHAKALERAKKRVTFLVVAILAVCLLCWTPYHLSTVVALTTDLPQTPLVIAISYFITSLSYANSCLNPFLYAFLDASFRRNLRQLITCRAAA
TAAR1 antag: human TAAR1 antagonism; Q96RJ0; CHO RD-HGA16 TAAR1, Fluo-8 calcium fluorescence, antagonist; inhibition, % at 3 µM; hit rate 1.5% among 360,000; AID 624466;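 active = inhibition above a per-plate cutoff, the mean inhibition of test compounds on that plate plus 3 SD, cut at about 49% in these data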;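 note: 0% = DMSO plus EC80 beta-PEA response and 100% = DMSO alone without agonist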
Target sequence (Q96RJ0 whole entry, looked up): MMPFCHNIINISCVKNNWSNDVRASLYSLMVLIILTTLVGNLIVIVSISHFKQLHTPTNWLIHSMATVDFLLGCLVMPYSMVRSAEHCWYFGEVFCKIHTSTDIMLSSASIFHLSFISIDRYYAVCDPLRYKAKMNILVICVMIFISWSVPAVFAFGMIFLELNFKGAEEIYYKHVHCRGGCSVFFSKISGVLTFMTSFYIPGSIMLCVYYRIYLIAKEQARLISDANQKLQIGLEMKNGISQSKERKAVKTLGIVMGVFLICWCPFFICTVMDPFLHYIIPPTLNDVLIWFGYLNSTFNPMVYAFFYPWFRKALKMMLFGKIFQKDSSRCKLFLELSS
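Test system: CHO RD-HGA16 cells bearing hTAAR1 | Reagent: β-PEA, EC80 | Compound dosing: 3 µM, single point | Schedule: Dye loading 75 min at 37 °C, then 30 min room temperature | Signal: Calcium fluorescence with Fluo-8 | Evaluation: Percent inhibition of PEA-evoked calcium signal, max/basal emission ratio | Control set: DMSO-only wells and EC80 β-PEA-stimulated wells | Repeats: Singlicate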
TAAR1 agonist: human TAAR1 agonism. Q96RJ0. activation, % at 3 µM. AID 624467. hit rate 0.99% among 360,000. CHO RD-HGA16 TAAR1, Fluo-8 calcium fluorescence; vehicle wells 0%, saturating PEA agonist 100%;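 active = activation above the mean activation of all test compounds in the run plus 3 SD, cut at about 38% in these data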
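System: CHO-derived RD-HGA16 cells with stable Gα16 and human TAAR1. Times: 17-24 h plating, Fluo-8 75 min 37 °C, 30 min RT. Measured by: calcium-sensitive Fluo-8 signal, excitation 470-495, emission 515-575 nm. Read-out basis: % activation relative to PEA EC100 response. Control set: DMSO and PEA EC100. Repeats: no replicates (n 1).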
Numbers without * were called inactive; . = not tested or not shown.

SMILES	OX1R antag-1	CHO parental Ca	OX1R antag-2	GPR7 antag	TAAR1 antag	TAAR1 agonist
CC1(NS(=O)(=O)c2ccc(Cl)s2)CCS(=O)(=O)C1 (configuration not stated)	-2	0	5	.	-1	1
O=C(Cc1ccccc1)NCCS(=O)c1ccc(Cl)cc1 (configuration not stated)	3	-21	0	0	-7	7
COc1cc(SC#N)ccc1N=Cc1c(C)[nH]n(-c2ccc(Cl)cc2)c1=O	30	18	17	-7	13	1
O=C(c1ccco1)N1CCN(Cc2nc3ccc([N+](=O)[O-])cc3c(=O)n2-c2ccccc2F)CC1	-7	-10	9	1	69*	18
Cc1cc(C)cc(NC(=O)c2cccc3c2C(=O)N(C2CCCCC2)C3)c1	-18	-15	4	-6	.	.
O=C(c1sc2cc([N+](=O)[O-])ccc2c1Cl)N1CCOCC1	-13	-9	75*	9	-10	5
Cc1cc(C)cc(NC(=S)N2CCC(NC(=O)C3CC3)CC2)c1	-15	-9	13	-13	-3	2
COc1cccc(CNC23CC4CC(CC(C4)C2)C3)c1OCc1ccccc1	-25	9	12	39*	-16	14
Cc1ccc(NC(=O)CSC2=NN3CCCC(=O)N=C3S2)cc1Cl	-4	7	28	-2	29	42*
Cc1ccc(C)c(Sc2ccc(NC(=O)CCN3C(=O)NC4(CCCC4)C3=O)cc2)c1	60*	63*	11	.	35	8
COc1ccc(NS(=O)(=O)c2ccc(C(=O)N3CCN(c4ccc(F)cc4)CC3)cc2)cc1	34	27*	8	.	43	17
CCC(=O)NC(=S)Nc1ccc(NC(=O)c2ccc(Br)o2)cc1	-26	0	13	18*	0	-1
COc1ccc(NC(=O)N/C=C/c2ccccc2)cc1	-14	7	17	-5	26	36
Nc1c(Cl)ncnc1N/N=C/c1ccccn1	1	-6	92*	-4	8	0
Cc1cc2oc(=O)cc(CN3CCN(Cc4ccc5c(c4)OCO5)CC3)c2cc1C	-28	100*	19	-15	21	7
CCC1(C)NC(=O)N(/N=C/c2ccc(C)s2)C1=O (configuration not stated)	-21	-5	3	-9	-22	2
NC(=Nc1ccc(Cl)cc1)c1ccccc1	-5	-7	13	0	17	43*
COc1ccc(CC(=O)Nc2cccc(-c3nnc(-c4cccc(C)c4)o3)c2)cc1OC	89*	94*	110*	-8	78*	22
Cc1nn(CC(=O)NCCCc2ccccc2)c(C)c1[N+](=O)[O-]	-15	2	6	-2	5	-1
O=C(CN1C(=O)S/C(=C\c2ccccc2)C1=O)NNC(=O)c1ccccc1O	9	10	42	-7	-1	-1
CCOCCOc1cccc(C(=O)NC(C)c2ccc3ccccc3c2)c1 (configuration not stated)	-33	-14	13	-10	21	1
CCCCCCSc1ccc(-c2nc3cc(C)ccn3c2NC2CCCCC2)cc1	-40	-13	27	.	14	-1
Cc1cccc(C2NS(=O)(=O)N=C2N)c1 (configuration not stated)	-23	-7	11	-15	6	8
O=C(Nc1nc2ccc(S(=O)(=O)N3CCCC3)cc2s1)C1CCCCC1	2	-9	8	29	8	43*
CC(C)C[C@@H](CN=[N+]=[N-])N1CCN(Cc2ccccc2)CCC1=O	-39	-19	21	12	3	3
SMILES	OX1R antag-1	CHO parental Ca	OX1R antag-2	GPR7 antag	TAAR1 antag	TAAR1 agonist
CCOC(=O)c1nn(-c2ccccc2)c(=O)c2c(NC(C)=O)scc12	-5	4	11	1	0	14
CC(=O)c1c(C)[nH]c(C(=O)CSc2nc3ccccc3n2C)c1C	78*	51*	108*	9	55*	24
CC(=O)c1ccc(NC(=O)c2ccn[nH]2)cc1	-14	7	20	-5	-1	2
Cc1cc(-c2cc(NC(=O)Cc3c(C)[nH]c4ccccc34)ccc2Nc2cccnc2)ccc1F	.	.	.	.	-9	2
Cc1cc(N)n(Cc2ccc(Cl)cc2)n1	-5	-32	39*	1	-5	2
CCOC(=O)CNC(=O)CNC(=O)c1ccc(OCC(C)C)cc1	-8	-6	3	-10	-6	7
O=C(Oc1cccc(C(=S)N2CCOCC2)c1)c1cc([N+](=O)[O-])cc([N+](=O)[O-])c1	-14	-8	68*	-6	-3	-1
CCCn1c(CN2CCN(c3cccc(Cl)c3)CC2)nc2c1c(=O)n(C)c(=O)n2C	-25	33*	21	-3	2	2
CCOC(=O)c1c(CSc2ccccc2)n(C)c2cc(Br)c(OCC(O)CNC(CO)(CO)CO)cc12 (configuration not stated)	45	90*	13	-10	29	2
CN=C1SC(CC(=O)NCCc2ccc(OC)c(OC)c2)C(=O)N1C (configuration not stated)	104*	101*	4	9	-24	1
CC(=O)Nc1cc(-c2ccc(CO)cc2)cn2c(-c3ccc(F)c(Cl)c3)cnc12	.	.	.	.	54*	5
N#CCc1nc2ccc(S(=O)(=O)N3CCOCC3)cc2s1	41*	35*	6	5	-1	6
CC1(C)NC(=O)N(CCCC(=O)Nc2ccc(C(F)(F)F)cc2)C1=O	-4	-24	4	.	3	0
O=C(N/N=C/c1cn(-c2ccccc2)nc1-c1cc2ccccc2o1)c1ccncc1	-13	-28	10	11	48	7
Fc1ccccc1CNC(=S)NC1CCCCC1	.	.	.	-13	-34	2
CC1CCN(C(=O)c2ccccc2NS(=O)(=O)c2ccccc2)CC1	-21	-12	50*	-5	-10	0
Cc1ccccc1-n1c(SCc2csc(Nc3ccccc3)n2)nnc1-c1cccnc1	2	-18	69*	-8	2	2
Clc1ccc2[nH]cc(-c3nnnn3-c3ccc4ccccc4c3)c2c1	30	57*	54	24	49*	8
COc1ccc(/C(=N\Nc2ccccc2C(=O)O)c2ccccc2)cc1	0	-7	13	-5	7	-1
CC(C)Cn1c(N)c(C(=O)COC(=O)c2ccccc2F)c(=O)n(C)c1=O	-23	-6	15	17*	10	22
CC(C)Oc1ccc(C(=O)NC2CCSc3ccccc32)cc1 (configuration not stated)	-17	-4	18	-10	12	2
COc1ccc(Cl)cc1C(=O)NNC(=O)CSc1nncn1C	-16	-8	6	.	-16	1

Bioassay records (PubChem BioAssay)
